# Data reported in ChEMBL document CHEMBL4138242, “Synthesis and antibacterial evaluation of novel cationic chalcone derivatives possessing broad spectrum antibacterial activity” (Eur J Med Chem, 2018).
# Activity calls are given as the source filed them.
# Experiments:
# Enterococcus faecalis = test: Antibacterial activity against Enterococcus faecalis ATCC 29212 after 16 to 20 hrs by broth microdilution method; type: functional
# In short: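 Broth microdilution per CLSI. Bacteria grown 4-6 h (about 10⁸ CFU/mL), then diluted to about 10⁶ CFU/mL. Medium: Mueller-Hinton broth, except Luria-Bertani broth for E. coli. Compounds in sterile water, twofold series 256-0.5 µg/mL, mixed 1:1 with inoculum, 37 °C for 16-20 h. MIC is the lowest concentration without visible growth. Duplicate wells; experiment repeated at least twice.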
# Staphylococcus aureus [1] = test: Antibacterial activity against methicillin-resistant Staphylococcus aureus clinical isolate 20130911034sau after 16 to 20 hrs by broth microdilution method; type: functional
# In short: (§1)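 CLSI broth microdilution in Mueller-Hinton broth. A 4-6 h culture was diluted to about 10⁶ CFU/mL and mixed 1:1 with compound dilutions prepared at 256 to 0.5 µg/mL from aqueous stocks. Plates were incubated at 37 °C for 16-20 h and read visually for MIC. Each concentration was run in duplicate, and the experiment was repeated at least twice. Vancomycin and meropenem were comparators.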
# Staphylococcus aureus [2] = test: Antibacterial activity against methicillin-resistant Staphylococcus aureus clinical isolate 0831010 after 16 to 20 hrs by broth microdilution method; type: functional; in short: as §1
# Staphylococcus aureus [3] = test: Antibacterial activity against methicillin-resistant Staphylococcus aureus clinical isolate 1104060 after 16 to 20 hrs by broth microdilution method; type: functional; in short: as §1
# Staphylococcus aureus [4] = test: Antibacterial activity against methicillin-resistant Staphylococcus aureus clinical isolate 20131012632sau after 16 to 20 hrs by broth microdilution method; type: functional; in short: as §1
# Staphylococcus aureus [5] = test: Antibacterial activity against methicillin-resistant Staphylococcus aureus clinical isolate 1207007 after 16 to 20 hrs by broth microdilution method; type: functional; in short: as §1
# Staphylococcus aureus [6] = test: Antibacterial activity against methicillin-resistant Staphylococcus aureus clinical isolate 0906202 after 16 to 20 hrs by broth microdilution method; type: functional; in short: as §1
# Staphylococcus aureus [7] = test: Antibacterial activity against methicillin-resistant Staphylococcus aureus clinical isolate 1208143 after 16 to 20 hrs by broth microdilution method; type: functional; in short: as §1
# Klebsiella pneumoniae [8] = test: Antibacterial activity against drug-resistant carbapenemase producing Klebsiella pneumoniae clinical isolate KP-14-8 after 16 to 20 hrs by broth microdilution method; type: functional; in short: as §1
# Klebsiella pneumoniae [9] = test: Antibacterial activity against drug-resistant carbapenemase producing Klebsiella pneumoniae clinical isolate KP-14-4 after 16 to 20 hrs by broth microdilution method; type: functional; in short: as §1
# Klebsiella pneumoniae [10] = test: Antibacterial activity against drug-resistant carbapenemase producing Klebsiella pneumoniae clinical isolate KP-14-2 after 16 to 20 hrs by broth microdilution method; type: functional; in short: as §1
# Klebsiella pneumoniae [11] = test: Antibacterial activity against drug-resistant carbapenemase producing Klebsiella pneumoniae clinical isolate KP-14-45 after 16 to 20 hrs by broth microdilution method; type: functional; in short: as §1
# Klebsiella pneumoniae [12] = test: Antibacterial activity against drug-resistant carbapenemase producing Klebsiella pneumoniae clinical isolate KP-14-18 after 16 to 20 hrs by broth microdilution method; type: functional; in short: as §1
# Escherichia coli [13] = test: Antibacterial activity against drug-resistant NDM1 producing Escherichia coli clinical isolate EC-13-49 after 16 to 20 hrs by broth microdilution method; type: functional; in short: as §1
# Escherichia coli [14] = test: Antibacterial activity against drug-resistant NDM1 producing Escherichia coli clinical isolate Ecl-14-58 after 16 to 20 hrs by broth microdilution method; type: functional; in short: as §1
# Escherichia coli [15] = test: Antibacterial activity against drug-resistant NDM1 producing Escherichia coli clinical isolate KP-13-58 after 16 to 20 hrs by broth microdilution method; type: functional; in short: as §1
# Escherichia coli [16] = test: Antibacterial activity against drug-resistant NDM1 producing Escherichia coli clinical isolate Ecl-13-62 after 16 to 20 hrs by broth microdilution method; type: functional; in short: as §1
# Escherichia coli [17] = test: Antibacterial activity against drug-resistant NDM1 producing Escherichia coli clinical isolate EC-14-54 after 16 to 20 hrs by broth microdilution method; type: functional; in short: as §1
# Escherichia coli [18] = test: Antibacterial activity against drug-resistant NDM1 producing Escherichia coli clinical isolate Ecl-14-59 after 16 to 20 hrs by broth microdilution method; type: functional; in short: as §1
# Escherichia coli [19] = test: Antibacterial activity against drug-resistant NDM1 producing Escherichia coli clinical isolate EA-14-61 after 16 to 20 hrs by broth microdilution method; type: functional; in short: as §1
# Escherichia coli [20] = test: Antibacterial activity against drug-resistant NDM1 producing Escherichia coli clinical isolate 1460 after 16 to 20 hrs by broth microdilution method; type: functional; in short: as §1
# Escherichia coli [21] = test: Antibacterial activity against drug-resistant NDM1 producing Escherichia coli clinical isolate SM-15-84 after 16 to 20 hrs by broth microdilution method; type: functional; in short: as §1
# Escherichia coli [22] = test: Antibacterial activity against drug-resistant NDM1 producing Escherichia coli clinical isolate CF-15-61 after 16 to 20 hrs by broth microdilution method; type: functional; in short: as §1
# Staphylococcus aureus [23] = test: Disruption of 24 hrs cultured Staphylococcus aureus ATCC 29213 biofilm assessed as cell viability in biofilm at 4 ug/ml after 24 hrs by crystal violet staining-based assay (reference value: 15.96 log10CFU/ml); type: functional
# Staphylococcus aureus [24] = test: Disruption of 24 hrs cultured Staphylococcus aureus ATCC 29213 biofilm assessed as cell viability in biofilm at 8 ug/ml after 24 hrs by crystal violet staining-based assay (reference value: 15.96 log10CFU/ml); type: functional
# Staphylococcus aureus [25] = test: Disruption of 24 hrs cultured Staphylococcus aureus ATCC 29213 biofilm assessed as cell viability in biofilm at 64 ug/ml after 24 hrs by crystal violet staining-based assay (reference value: 15.96 log10CFU/ml); type: functional
# Escherichia coli [26] = test: Antibacterial activity against Escherichia coli ATCC 25922 at sub MIC after 20 passages; type: functional, organism-based
# In short: (§2)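 The MIC was first measured by broth microdilution. Cells grown at MIC/2 were then carried into a fresh MIC assay after each 24 h, repeated over 20 serial passages. Norfloxacin (S. aureus) and colistin (E. coli) served as control antibiotics. Resistance was defined as a >4-fold rise over the original MIC.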
# Staphylococcus aureus [27] = test: Antibacterial activity against Staphylococcus aureus ATCC 29213 at sub MIC after 20 passages; type: functional, organism-based; in short: as §2
# Staphylococcus aureus [28] = test: Induction of inner membrane permeabilization in Staphylococcus aureus ATCC 29213 at 10 to 20 ug/ml measured every 2 mins for 12 mins by propidium iodide staining-based fluorescence assay; type: functional, organism-based
# In short: (§3)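 Mid-log cells (~10⁸ CFU/mL) were suspended in PBS (S. aureus) or HEPES/glucose/KCl (E. coli). They were preincubated with propidium iodide for 30 min (S. aureus) or 40 min (E. coli), and baseline fluorescence was read for 8 min. Compound was added to 20 µg/mL final, and fluorescence (ex 535/em 617 nm) was read every 2 min for 12 min.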
# Escherichia coli [29] = test: Induction of inner membrane permeabilization in Escherichia coli ATCC 25922 at 10 to 20 ug/ml measured every 2 mins for 12 mins by propidium iodide staining-based fluorescence assay; type: functional, organism-based; in short: as §3
structure (smiles),measurement,setting,value
CCCCCCCC[N+](C)(C)CC(=O)Nc1ccc(C(=O)/C=C/c2ccccc2F)cc1.[Cl-],MIC,Enterococcus faecalis,1 µg/mL
same,MIC,Staphylococcus aureus [1],0.5 µg/mL
same,MIC,Staphylococcus aureus [2],0.5 µg/mL
same,MIC,Staphylococcus aureus [3],8 µg/mL
same,MIC,Staphylococcus aureus [4],2 µg/mL
same,MIC,Staphylococcus aureus [5],0.25 µg/mL
same,MIC,Staphylococcus aureus [6],4 µg/mL
same,MIC,Staphylococcus aureus [7],1 µg/mL
same,MIC,Klebsiella pneumoniae [8],4 µg/mL
same,MIC,Klebsiella pneumoniae [9],4 µg/mL
same,MIC,Klebsiella pneumoniae [10],16 µg/mL
same,MIC,Klebsiella pneumoniae [11],8 µg/mL
same,MIC,Klebsiella pneumoniae [12],16 µg/mL
same,MIC,Escherichia coli [13],4 µg/mL
same,MIC,Escherichia coli [14],4 µg/mL
same,MIC,Escherichia coli [15],1 µg/mL
same,MIC,Escherichia coli [16],4 µg/mL
same,MIC,Escherichia coli [17],16 µg/mL
same,MIC,Escherichia coli [18],16 µg/mL
same,MIC,Escherichia coli [19],4 µg/mL
same,MIC,Escherichia coli [20],4 µg/mL
same,MIC,Escherichia coli [21],16 µg/mL
same,MIC,Escherichia coli [22],4 µg/mL
same,Activity,Staphylococcus aureus [23],12.93 log10CFU/ml
same,Activity,Staphylococcus aureus [24],11.696 log10CFU/ml
same,Activity,Staphylococcus aureus [25],9.41 log10CFU/ml
same,Activity,Escherichia coli [26],Active
same,Activity,Staphylococcus aureus [27],Active
same,Activity,Staphylococcus aureus [28],Active
same,Activity,Escherichia coli [29],Active
